The record followed here is ChEMBL document CHEMBL3632620, “Synthesis, characterization, crystal structure determination and biological screening of novel N-1 and C5 alkyl substituted scaffolds of pyrimidine” (2015).

Converted amounts (≈) assume the structure as drawn. The source made the active and inactive calls. The rule behind the calls is not given here.

One may read the MIC as the lowest concentration found to suppress growth. Lower therefore signals greater potency.

For test [1], the system named is Staphylococcus epidermidis. Briefly: Antibacterial activity against Staphylococcus epidermidis ATCC 12228 assessed as growth inhibition at 100 ug/ml after 8 to 24 hrs by agar well diffusion method. Type of test: functional. The following applies: for zone of inhibition at 100 µg/mL: read-out: DIZ. In short, it runs like this: (§1)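 Agar well diffusion on nutrient agar (peptone, yeast extract, NaCl, 2% agar, pH 7). Suspensions were set to 0.5 McFarland in sterile water, final inoculum 5x10^7 CFU/mL. Plates were swabbed and left 15 min, then ~4 mm wells received 100 µL compound in DMSO, with DMSO as control. Plates stood 2 h at room temperature, then 24 h at 37 °C. Inhibition zone diameter was measured.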

For test [2], the system named is Salmonella enterica subsp. enterica serovar Abony. Briefly: Antibacterial activity against Salmonella abony NCTC 6017 after 24 to 48 hrs. Type of test: functional. In short, it runs like this: (§2)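 Broth MIC in nutrient broth, pH 7.0. Inoculum came from a 16 h culture set to 0.5 McFarland, then diluted 10-fold to 1.2x10^7 CFU/mL. Compounds went from a 4 mg/mL DMSO stock to final 250 to 0.03 µg/mL. Controls were inoculum without compound and compound without inoculum. Incubation was 24-48 h at 37 °C. Then 5 µL was spotted onto agar for 24 h at 37 °C. MIC is the lowest concentration with no visible growth.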

The test system of test [3] is Escherichia coli. As to the kind of experiment: Antibacterial activity against Escherichia coli ATCC 8739 after 24 to 48 hrs. It counts as functional. In short, it runs like this: as §2
The subject of test [4] is Staphylococcus aureus. Briefly: Antibacterial activity against Staphylococcus aureus ATCC 6538P assessed as growth inhibition at 100 ug/ml after 8 to 24 hrs by agar well diffusion method. It counts as functional. The following applies: read-out: DIZ. Put shortly: as §1
(A growth-free zone around the sample is the usual read-out of agar diffusion tests.)

For test [5], the system named is Escherichia coli. As to the kind of experiment: Antibacterial activity against Escherichia coli ATCC 8739 assessed as growth inhibition at 25 to 100 ug/ml at 12 hrs by agar well diffusion method. It counts as functional, organism-based.
The subject of test [6] is Staphylococcus aureus. As to the kind of experiment: Antibacterial activity against Staphylococcus aureus ATCC 6538P assessed as growth inhibition at 25 ug/ml after 8 to 24 hrs by agar well diffusion method. Type of test: functional. Conditions: read-out: DIZ. Put shortly:
as §1

Test [7] deals with Salmonella enterica subsp. enterica serovar Abony. As to the kind of experiment: Antibacterial activity against Salmonella abony NCTC 6017 assessed as growth inhibition at 25 ug/ml after 8 to 24 hrs by agar well diffusion method. It counts as functional. Conditions: read-out: DIZ. Put shortly: as §1
Test [8] deals with Staphylococcus aureus. As to the kind of experiment: Antibacterial activity against Staphylococcus aureus ATCC 6538P assessed as growth inhibition at 25 to 100 ug/ml at 12 hrs by agar well diffusion method. Type of test: functional, organism-based.
For test [9], the system named is Escherichia coli. Briefly: Antibacterial activity against Escherichia coli ATCC 8739 assessed as growth inhibition at 100 ug/ml after 8 to 24 hrs by agar well diffusion method. Type of test: functional. The following applies: read-out: DIZ. In short, it runs like this: as §1
Test [10] has as its system Staphylococcus epidermidis. Briefly: Antibacterial activity against Staphylococcus epidermidis ATCC 12228 assessed as growth inhibition at 25 ug/ml after 8 to 24 hrs by agar well diffusion method. It counts as functional. Put shortly: as §1
The test system of test [11] is Staphylococcus aureus. As to the kind of experiment: Antibacterial activity against Staphylococcus aureus ATCC 6538P after 24 to 48 hrs. Type of test: functional. In short, it runs like this:
as §2

The subject of test [12] is Staphylococcus epidermidis. Briefly: Antibacterial activity against Staphylococcus epidermidis ATCC 12228 after 24 to 48 hrs. It counts as functional. Put shortly:
as §2

Test [13] deals with Salmonella enterica subsp. enterica serovar Abony. Briefly: Antibacterial activity against Salmonella abony NCTC 6017 assessed as growth inhibition at 25 to 100 ug/ml at 12 hrs by agar well diffusion method. Type of test: functional, organism-based.
Test [14] deals with Escherichia coli. As to the kind of experiment: Antibacterial activity against Escherichia coli ATCC 8739 assessed as growth inhibition at 25 ug/ml after 8 to 24 hrs by agar well diffusion method. It counts as functional. The following applies: read-out: DIZ. In short, it runs like this: as §1
The subject of test [15] is Staphylococcus epidermidis. Briefly: Antibacterial activity against Staphylococcus epidermidis ATCC 12228 assessed as growth inhibition at 25 to 100 ug/ml at 12 hrs by agar well diffusion method. Type of test: functional, organism-based.
Test [16] deals with Salmonella enterica subsp. enterica serovar Abony. Briefly: Antibacterial activity against Salmonella abony NCTC 6017 assessed as growth inhibition at 100 ug/ml after 8 to 24 hrs by agar well diffusion method. It counts as functional. Conditions: read-out: DIZ. Put shortly: as §1

Consider `CCOC(=O)C1(C)C(C)NC(=O)N(C)C1c1ccc(Cl)cc1` (stereo unspecified), for which the zone of inhibition at 100 µg/mL in test [1] came out at 13 mm; in test [4], 16 mm; in [9] it was 14 mm; in test [16] it was 10 mm. For the same compound, the MIC in test [2] came out at 125 µg/mL (≈ 385 µM); in [3] it was 32 µg/mL (≈ 98.5 µM); in test [11] it was 68 µg/mL (≈ 209 µM); in test [12], 68 µg/mL (≈ 209 µM). Further, the result in [5], in [8], in test [13] and in [15] was inactive. The zone of inhibition at 25 µg/mL in [6] worked out at 12 mm; in test [7], 9 mm; in [14], 10 mm. Moreover, the “diameter of the inhibition zone (DIZ)” value in [10] was “inactive”.
Take `CCOC(=O)C1(C)C(C)NC(=O)N(C)C1c1ccccc1` (stereo unspecified): the zone of inhibition at 100 µg/mL in test [1] was 14 mm; in [4] it was 10 mm; in test [9], 13 mm; in [16], 10 mm. For the same compound, the MIC was determined as 125 µg/mL (≈ 430 µM) in test [2], 68 µg/mL (≈ 234 µM) in [3], 125 µg/mL (≈ 430 µM) in [11] and 68 µg/mL (≈ 234 µM) in test [12]. The outcome in test [5], in test [8], in test [13] and in [15] was inactive. Moreover, the zone of inhibition at 25 µg/mL was found to be 10 mm in test [6], 9 mm in test [7] and 12 mm in test [14]. For the same compound, the “diameter of the inhibition zone (DIZ)” value in [10] was “inactive”.
On to `CCOC(=O)C1(C)C(C)NC(=O)N(C)C1c1ccc(OC)cc1` (stereo unspecified), for which the “diameter of the inhibition zone (DIZ)” value in test [1] and in [10] was “inactive” in each case. The MIC is 68 µg/mL (≈ 212 µM) in test [2], 68 µg/mL (≈ 212 µM) in test [3], 68 µg/mL (≈ 212 µM) in [11] and over 250 µg/mL in [12]. Besides, the values for the zone of inhibition at 100 µg/mL in test [4], in test [9] and in [16] were 12 mm, 14 mm and 13 mm, respectively. Further, the outcome in [5], in test [8], in test [13] and in test [15] was inactive. The zone of inhibition at 25 µg/mL in test [6] was 10 mm; in test [7], 10 mm; in test [14] it was 13 mm.
On to `CN[C@@H]1[C@H](O[C@H]2[C@H](O[C@H]3[C@H](O)[C@@H](O)[C@H](N=C(N)N)[C@@H](O)[C@@H]3N=C(N)N)O[C@@H](C)[C@]2(O)C=O)O[C@@H](CO)[C@H](O)[C@H]1O` [STREPTOMYCIN], for which the “diameter of the inhibition zone (DIZ)” value in test [1] and in [10] was “inactive” throughout. The minimum inhibitory concentration (MIC) in [2] is 32 µg/mL (≈ 55 µM); in test [3], 32 µg/mL (≈ 55 µM); in test [11], 32 µg/mL (≈ 55 µM); in test [12] it was over 250 µg/mL. Besides, the zone of inhibition at 100 µg/mL in [4] turned out to be 16 mm; in test [9], 16 mm; in test [16], 18 mm. For the same compound, the results for the zone of inhibition at 25 µg/mL in test [6], in test [7] and in [14] were 12 mm, 25 mm and 14 mm, respectively.
Take `CCOC(=O)C1(C)C(C)NC(=O)N(C)C1c1ccccc1[N+](=O)[O-]` (stereo unspecified): the “diameter of the inhibition zone (DIZ)” value in [1] and in test [10] was “inactive” throughout. Moreover, the MIC is 16 µg/mL (≈ 47.7 µM) in test [2], 32 µg/mL (≈ 95.4 µM) in test [3], 8 µg/mL (≈ 23.9 µM) in test [11] and over 250 µg/mL in test [12]. The zone of inhibition at 100 µg/mL in test [4] was 28 mm; in test [9], 18 mm; in [16], 24 mm. Moreover, the result in [5], in test [8], in test [13] and in [15] was inactive. Further, the zone of inhibition at 25 µg/mL in test [6] stood at 14 mm; in test [7], 15 mm; in test [14], 13 mm.
On to `CCOC(=O)C1(C)C(C)NC(=O)N(C)C1c1ccc(O)cc1` (stereo unspecified), for which the “diameter of the inhibition zone (DIZ)” value in test [1] and in test [10] was “inactive” throughout. In addition, the MIC in test [2] is 68 µg/mL (≈ 222 µM); in [3], 125 µg/mL (≈ 408 µM); in test [11], 68 µg/mL (≈ 222 µM); in test [12] it was over 250 µg/mL. The zone of inhibition at 100 µg/mL is 12 mm in test [4], 10 mm in [9] and 14 mm in test [16]. Besides, the outcome in [5], in [8], in [13] and in [15] was inactive. Further, the zone of inhibition at 25 µg/mL in test [6] is 10 mm; in test [7], 11 mm; in test [14] it was 8 mm.
For `CCOC(=O)C1(C)C(C)NC(=S)N(C)C1c1ccc(Cl)cc1` (stereo unspecified), the “diameter of the inhibition zone (DIZ)” value in [1] and in test [10] was “inactive” in each case. Moreover, the minimum inhibitory concentration (MIC) in test [2] is 8 µg/mL (≈ 23.5 µM); in [3], 16 µg/mL (≈ 46.9 µM); in [11], 16 µg/mL (≈ 46.9 µM); in test [12], over 250 µg/mL. In addition, the results for the zone of inhibition at 100 µg/mL in test [4], in test [9] and in [16] were 23 mm, 20 mm and 28 mm, respectively. Besides, the outcome in [5], in [8], in test [13] and in test [15] was inactive. Moreover, the zone of inhibition at 25 µg/mL in test [6] was determined as 18 mm; in test [7] it was 18 mm; in test [14], 20 mm.
In the case of `O=C(N[C@H](CO)[C@H](O)c1ccc([N+](=O)[O-])cc1)C(Cl)Cl` [CHLORAMPHENICOL], the zone of inhibition at 100 µg/mL in test [1] amounted to 35 mm; in test [4], 28 mm; in [9], 24 mm; in [16], 32 mm. In addition, the minimum inhibitory concentration (MIC) was determined as 4 µg/mL (≈ 12.4 µM) in test [2], 8 µg/mL (≈ 24.8 µM) in test [11] and 4 µg/mL (≈ 12.4 µM) in test [12]. The zone of inhibition at 25 µg/mL in test [6] amounted to 20 mm; in test [7], 19 mm; in [10] (read-out: DIZ), 14 mm; in [14], 20 mm.
Take `CCOC(=O)C1(C)C(C)NC(=S)N(C)C1c1ccc(OC)cc1` (stereo unspecified): the “diameter of the inhibition zone (DIZ)” value in test [1] and in [10] was “inactive” each time. Also, the MIC was 32 µg/mL (≈ 95.1 µM) in test [2], 16 µg/mL (≈ 47.6 µM) in [3], 32 µg/mL (≈ 95.1 µM) in [11] and over 250 µg/mL in test [12]. In addition, the zone of inhibition at 100 µg/mL in test [4] is 16 mm; in [9], 22 mm; in test [16] it was 15 mm. Moreover, the outcome in test [5], in test [8], in test [13] and in test [15] was inactive. In addition, the values for the zone of inhibition at 25 µg/mL in test [6], in test [7] and in test [14] were 12 mm, 16 mm and 15 mm, respectively.
Consider `CCOC(=O)C1(C)C(C)NC(=O)N(C)C1c1ccc(N(C)C)cc1` (stereo unspecified), for which the “diameter of the inhibition zone (DIZ)” value in test [1] and in test [10] was “inactive” in each case. Moreover, the MIC is 16 µg/mL (≈ 48 µM) in test [2], 68 µg/mL (≈ 204 µM) in test [3], 32 µg/mL (≈ 96 µM) in [11] and over 250 µg/mL in test [12]. In addition, the figures for the zone of inhibition at 100 µg/mL in test [4], in test [9] and in [16] were 16 mm, 14 mm and 22 mm, respectively. In addition, the outcome in test [5], in test [8], in test [13] and in test [15] was inactive. Also, the zone of inhibition at 25 µg/mL was 12 mm in test [6], 10 mm in test [7] and 10 mm in test [14].
